A short description of data set [1]: Neurotoxicity in ip dosed C57B/6 mouse after 30 mins by rotarod test. Format: toxicity, organism-based. The note with it: in vivo. In short, it runs like this:
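Rotarod: 30 min after ip compound in polyethylene glycol-400, mice were placed on a 1-inch knurled plastic rod turning at 6 rpm for 1 min. Neurotoxicity was scored as failure to keep balance in each of three trials.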

Data set [2] concerns Mus musculus. Description: Anticonvulsant activity in ip dosed C57B/6 mouse assessed as protection against maximal electroshock-induced seizure after 30 mins. Format: functional. Conditions: C57B/6, ip, 0.5 h. A general note: In the maximal electroshock model the usual endpoint is tonic extension of the hind limbs; call rule not given here.
The species named for data set [3] is Mus musculus. Description: Protective index, ratio of TD50 for neurotoxicity in C57B/6 mouse to ED50 for anticonvulsant activity in C57B/6 mouse. Format: functional. In short, it runs like this:
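Protective index computed as TD50 (rotarod, 30 min after ip dosing in polyethylene glycol-400) divided by ED50 in the maximal electroshock test at 30 min, both values from dose-response plots analysed with the NINDS program.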

The test system of data set [4] is Mus musculus. Description: Anticonvulsant activity in ip dosed C57B/6 mouse assessed as protection against 3-mercaptopropionic acid-induced tonic seizure administered 30 mins before 3-mercaptopropionic acid challenge measured after 1 hrs. Format: ADME, organism-based. Conditions: C57B/6, ip. In short, it runs like this: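 Test compound given ip in polyethylene glycol-400; 30 min later 3-mercaptopropionic acid 40 mg/kg in saline injected sc. ED50 taken as the dose preventing tonic convulsions in 50% of treated mice.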

Data set [5] has as its system Mus musculus. Description: Anticonvulsant activity in C57B/6 mouse assessed as protection against strychnine-induced tonic seizure at 300 mg/kg, ip administered 30 mins before strychnine challenge measured after 30 mins. The note with it: in vivo, 0.5 h. On the set-up: dose 300 mg/kg, route intraperitoneal. Format: ADME, organism-based. In short, it runs like this:
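Mice given test compound ip in polyethylene glycol-400; 30 min later strychnine chlorhydrate in saline (1.2 mg/mL, 1 mL/kg) injected sc, a dose set by dose-percent effect curve to convulse 100% of animals. Mice held in individual cages and observed 30 min for convulsions.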

For data set [6], the system named is Mus musculus. Description: Anticonvulsant activity in ip dosed C57B/6 mouse assessed as protection against pentylenetetrazole-induced clonic seizure administered 30 mins before pentylenetetrazole challenge measured after 30 mins. Format: ADME, organism-based. The note with it: C57B/6, ip, 0.5 h. In short, it runs like this:
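Pentylenetetrazole 85 mg/kg sc, a dose set by dose-percent effect curve to give clonic seizures in 100% of mice, injected 30 min after ip compound in polyethylene glycol-400.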

Data set [7] concerns Mus musculus. The data set can be described thus: Anticonvulsant activity in ip dosed C57B/6 mouse assessed as protection against isoniazid-induced tonic seizure administered 30 mins before isoniazide challenge measured after 1 hrs. The note with it: C57B/6, ip. Format: ADME, organism-based.
Data set [8] has as its system Mus musculus. Description: Anticonvulsant activity in ip dosed C57B/6 mouse assessed as protection against thiosemicarbazide-induced tonic seizure administered 30 mins before thiosemicarbazide challenge measured after 1 hrs. Format: ADME, organism-based. The note with it: C57B/6, ip.

Each structure is given as a SMILES string.

Broadly, the TD50 is the 50% point of the dose-response relation for the toxic effect studied. Read a low TD50 as greater toxicity. By ED50 is commonly meant the dose that gives a 50% effect, or the effect in half of the subjects.

`COc1cc2nncn2c2ccccc12` gave a TD50 at 0.5 h in data set [1] of 102 mg/kg. The ED50 in data set [2] was found to be 93 mg/kg. Besides, in data set [3], the “Ratio TD50/ED50” value is on record as 1.1.

In turn, `CCCCCOc1cc2nncn2c2ccccc12` had a TD50 at 0.5 h in data set [1] of 63.4 mg/kg. Moreover, the ED50 in data set [2] turned out to be 24.5 mg/kg. Moreover, in data set [3], the “Ratio TD50/ED50” value amounted to 2.6.

As for `CCOc1cc2nncn2c2ccccc12`, the TD50 at 0.5 h in data set [1] was determined as 131 mg/kg. Further, the ED50 in data set [2] is 91.3 mg/kg. Further, in data set [3], the “Ratio TD50/ED50” value was 1.4.

As to `c1ccc(COc2ccc3c(c2)CCc2nncn2-3)cc1`, the “Ratio TD50/ED50” value in data set [3] is 3.5.

`Clc1cccc(Cl)c1COc1cc2nncn2c2ccccc12`: the median effective dose (ED50) in data set [2] is over 100 mg/kg.

Turning to `c1ccc(COc2cc3nncn3c3ccccc23)cc1`, the median effective dose (ED50) was 9.5 mg/kg in data set [4]; 22.8 mg/kg in data set [2]; 27.4 mg/kg in data set [6]; 38 mg/kg in data set [7]; 19 mg/kg in data set [8]. The same compound had a TD50 at 0.5 h in data set [1] of 274 mg/kg. Also, in data set [5], the Activity entry is on record as “Not Active”. Also, in data set [3], the “Ratio TD50/ED50” value came to 12.

For the compound `Brc1ccccc1COc1cc2nncn2c2ccccc12`, the median effective dose (ED50) in data set [2] is over 100 mg/kg.

`Fc1cccc(COc2cc3nncn3c3ccccc23)c1`: the ED50 in data set [2] was over 100 mg/kg.

For the compound `Clc1ccccc1COc1cc2nncn2c2ccccc12`, the median effective dose (ED50) in data set [2] is over 100 mg/kg.

For `Fc1ccc(COc2ccc3c(c2)CCc2nncn2-3)cc1`, the median effective dose (ED50) in data set [2] came out at 11.1 mg/kg.

Consider `Clc1ccc(COc2cc3nncn3c3ccccc23)c(Cl)c1`, for which the 50% effective dose (ED50) in data set [2] was over 100 mg/kg.

The compound `CCCOc1cc2nncn2c2ccccc12` yielded a TD50 at 0.5 h in data set [1] of 94.7 mg/kg. Besides, the ED50 in data set [2] was 65.7 mg/kg. Besides, the “Ratio TD50/ED50” value in data set [3] worked out at 1.4.

In data set [1], `CCCCOc1cc2nncn2c2ccccc12` gave a TD50 at 0.5 h of 54.8 mg/kg. Also, the ED50 in data set [2] is 36.7 mg/kg. Also, in data set [3], the “Ratio TD50/ED50” value is listed as 1.5.

In data set [1], `CCCCCCOc1cc2nncn2c2ccccc12` registered a TD50 at 0.5 h of 110 mg/kg. In addition, the ED50 in data set [2] turned out to be 19 mg/kg. For the same compound, in data set [3], the “Ratio TD50/ED50” value stood at 5.8.

Take `Brc1ccc(COc2cc3nncn3c3ccccc23)cc1`: the ED50 in data set [2] was over 100 mg/kg.

For `Clc1ccc(COc2cc3nncn3c3ccccc23)cc1`, in data set [2], the ED50 was over 100 mg/kg.

In data set [1], `CCCCCCCOc1cc2nncn2c2ccccc12` had a TD50 at 0.5 h of 110 mg/kg. Besides, the ED50 in data set [2] worked out at 68.2 mg/kg. Moreover, the “Ratio TD50/ED50” value in data set [3] stood at 1.6.

Regarding `Cc1ccc(COc2cc3nncn3c3ccccc23)cc1`, in data set [2], the ED50 is over 100 mg/kg.

Regarding `Fc1ccc(COc2cc3nncn3c3ccccc23)cc1`, in data set [2], the median effective dose (ED50) was over 100 mg/kg.

On to `NC(=O)N1c2ccccc2C=Cc2ccccc21` [CARBAMAZEPINE], for which the median effective dose (ED50) in data set [4] was 13.7 mg/kg; in data set [2], 11.8 mg/kg; in data set [6], 11.4 mg/kg; in data set [7], 22.8 mg/kg; in data set [8], 19.7 mg/kg. Moreover, in data set [1], the TD50 at 0.5 h worked out at 76.1 mg/kg. Further, in data set [5], the Activity result is recorded as “Not Active”. Moreover, the “Ratio TD50/ED50” value in data set [3] worked out at 6.4.

In data set [1], `Fc1ccccc1COc1cc2nncn2c2ccccc12` yielded a TD50 at 0.5 h of 228 mg/kg. In data set [2], the ED50 was 25.4 mg/kg. The “Ratio TD50/ED50” value in data set [3] was determined as 9.

For the compound `CCCCCCCCOc1cc2nncn2c2ccccc12`, the ED50 in data set [2] is over 100 mg/kg.

For the origin of these results see ChEMBL document CHEMBL1138568, “Design and synthesis of 5-alkoxy-[1,2,4]triazolo[4,3-a]quinoline derivatives with anticonvulsant activity” (Eur J Med Chem, 2009).
